Screening results: PubChem BioAssay, several laboratories
MC4R antagonist = human MC4R antagonism in cAMP assay. MC4R-expressing cells, MTII-stimulated cAMP, LANCE TR-FRET. AID 540295. 0.48% of 360,000 active. inhibition, % at 6.5 µM. P32245;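 active = inhibition above its plate's cutoff, the mean of tested wells on that plate plus 3 SD, cut at about 29% in these data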;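 note: 0% = Melanotan II alone and 100% = Melanotan II plus saturating MCL0020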
Target sequence (P32245 whole entry, looked up): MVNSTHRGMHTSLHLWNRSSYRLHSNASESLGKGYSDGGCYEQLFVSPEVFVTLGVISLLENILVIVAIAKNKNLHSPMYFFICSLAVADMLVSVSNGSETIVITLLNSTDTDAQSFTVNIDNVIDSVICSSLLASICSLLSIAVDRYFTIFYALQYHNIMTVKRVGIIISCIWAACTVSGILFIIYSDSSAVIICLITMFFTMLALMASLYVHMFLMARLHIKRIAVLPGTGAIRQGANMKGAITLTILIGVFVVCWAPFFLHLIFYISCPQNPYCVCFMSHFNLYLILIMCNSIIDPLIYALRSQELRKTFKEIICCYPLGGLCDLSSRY
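material = U2OS cells stably expressing human melanocortin 4 receptor (MC4R) | also added = Melanotan II challenge | dosing = single nominal compound dose of 6.5 µM | detection = TR-FRET with Eu-cAMP and labeled anti-cAMP, 671 nm | replication = singlicate | timing = compound 30 min, challenge 1 h, detection 1 h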
PG9 binder = binds the HIV-1 gp120 antibody PG9; TR-FRET gp120-PG9 antibody binding; inhibition, % at 6.7 µM; 0.43% of 360,000 active; in the data active = inhibition above about 8.5%
Rev-erbA mod = Rev-erb alpha (human) modulation; activity, % at 10 µM; AID 1259318; 0.79% of 370,000 active; P20393; Rev-erbα–FITC-DNA binding, fluorescence polarization, 90 min;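 active = activity above about 14%, limit read from the data; passing the limit was not always enough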;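 note: 0% = DMSO wells with 35 nM protein and 100% = DMSO wells with 750 nM protein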
MC4R ag barr = agonists of human melanocortin 4 receptor (MC4R) beta-arrestin | P32245 | U2OS MC4R beta-arrestin complementation, luminescence; percent of melanotan II response, DMSO zero | activation, % at 8.9 µM | 0.98% of 360,000 active | AID 540308;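 active = activation above a per-plate cutoff, the mean activation of sample wells on that plate plus 3 SD, cut at about 8% in these data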
NTR1 ag = agonists of human neurotensin receptor NTR1; P30989; NTR1-U2OS beta-arrestin-GFP spot imaging, agonist mode; activation, % at 20 µM; 0.17% of 330,000 active; AID 493036;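 active = activation at or above 40% of the spot to cytoplasm intensity ratio, with at least 20 cells analyzed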;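 note: 0% = DMSO without peptide and 100% = 100 nM NTR1 peptide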
Rev-erbA confirm = Rev-erb alpha (human) modulation, hit confirmation | shares compounds with Rev-erbA mod | Rev-erb alpha FITC-DNA binding, fluorescence polarization, 90 min | activation, % at 25 µM | 61% of 3,000 active;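 active = activation at or above a set limit, or at least 3 SD above the negative control mean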;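 note: 0% = 35 nM protein with DMSO and 100% = 750 nM protein high control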
RORg counter = affects RORgamma DNA binding in a Rev-erb alpha counter-screen. 8% of 910 active. shares compounds with Rev-erbA mod. purified RORgamma protein-FITC-DNA binding, fluorescence polarization. IC50, µM. AID 1259320;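 active = Compounds whose fitted half-maximal concentration for disrupting protein-DNA binding is below 10 micromolar; the record names Rev-erb in its text, so the target is in doubt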
The depositor's hits bear a star; i = inactive; nt = not tested or not shown. Rows were chosen to be rich in hits. Some 2.5% of all compounds tested hit in one or more screens of this group.

SMILES	MC4R antagonist	PG9 binder	Rev-erbA mod	MC4R ag barr	NTR1 ag	Rev-erbA confirm	others
COc1ccc(CC(=O)Nc2nn(C)c3nc4c(C)cccc4cc23)cc1	1	6	28*	1	0	11
CCCCCCCCN1C(=O)[C@@H](CC(=O)NCCC(C)C)C[C@@]2(C(=O)OC)C1=C[C@H](COCc1ccccc1)O[C@@H]2C	nt	nt	-1	nt	nt	nt
COC(=O)[C@]12C[C@H](CC(=O)NCCCCc3ccccc3)C(=O)N(Cc3ccccc3)C1=C[C@H](COCc1ccccc1)O[C@@H]2C	nt	nt	7	nt	nt	nt
CN(C)c1ccc(C=c2c3cc(O)ccc3n3c2cc(-c2ccccc2)[n+]3C)cc1	-14	-16	22*	0	nt	-2
Cc1c[nH]c2cccc(-c3c(Cl)cccc3Cl)c12	nt	nt	17	nt	nt	nt
COc1cc2c(cc1OC)CN(C(=O)CSC1=NCCS1)CC2	3	-1	2	0	nt	nt
CCc1ccc(S(=O)(=O)c2nnn3c2nc(NCCNC(C)=O)c2ccccc23)cc1	-25	0	-2	3	2	nt
N=C(SC1CC(=O)N(c2ccc(F)cc2)C1=O)N1N=C(c2ccccc2)CC1c1ccccc1 (stereo not drawn)	1	0	19*	3	2	0
O=[N+]([O-])c1ccc(Oc2cccc(F)c2)c2ccncc12	10	-1	14*	3	2	9
O=c1c2cc(F)ccc2[nH]c(=S)n1Cc1ccc(F)cc1	5	1	57*	-2	8	17*
C[C@@H]1CCN(C2CC2)S(=O)(=O)c2ccc(N3CCC[C@H]3C)cc2O1	nt	nt	7	nt	nt	nt
COc1ccc(/C=C/C=N/NC(=O)COc2ccc(OC)cc2)cc1	-7	-3	-6	3	-1	nt
COc1cc2c(cc1[N+](=O)[O-])-c1ccc([N+](=O)[O-])cc1C2	-10	-2	90*	-2	nt	12*
C[C@H](O)[C@@H]1CN2CCc3ccc(-c4ccc5c(c4)OCO5)cc3[C@@H]2C[C@@H]1N(C)C(=O)c1cccc(Cl)c1	nt	-2	3	nt	nt	nt
CCN(CC)S(=O)(=O)c1ccc(F)cc1	3	2	37*	1	0	6
O=c1oc2ccccc2c(NC(c2ccccc2)c2ccccc2)c1[N+](=O)[O-]	0	0	39*	-1	0	60*	RORg counter=i
COc1cccc(N(C)C(=O)[C@@H](C)[C@@H](O)c2ccc(Cl)cc2)c1	nt	nt	2	nt	nt	nt
COc1ccc(N2CCN(C(=O)CN(c3ccc(OC)cc3)S(=O)(=O)c3ccccc3)CC2)cc1	12	-1	1	-1	2	nt
CC(C)Cn1c(N)c(C(=O)CSc2ncnc3sc4c(c23)CCCC4)c(=O)n(C)c1=O	1	1	65*	0	10	14
Cc1ccnc(NS(=O)(=O)c2ccc(NC(=O)c3cc(-c4ccccc4)nc4ccccc34)cc2)n1	15	-1	-2	0	0	nt
CCN1/C(=C/c2ccc3cc(C)ccc3[n+]2CC)Sc2ccccc21	-34	-16	111*	0	-5	101*	RORg counter=>40
CCOc1ncccc1C(=O)Nc1cc(S(=O)(=O)N2CCOCC2)ccc1N1CCCC1	21	0	0	0	-1	nt
CCCCOc1ccc(C(=O)NC2CCCCN(C)C2=O)cc1 (stereo not drawn)	nt	-1	-9	nt	nt	nt
Cc1c(C(=O)NN2CCCCC2)nn(-c2ccc(Cl)cc2Cl)c1-c1ccc(Cl)cc1	nt	nt	-3	nt	nt	nt
N#Cc1c(-c2ccccc2)cc(-c2ccccc2)nc1SCc1nnc(-c2ccccc2)o1	14	0	50*	0	1	24*
SMILES	MC4R antagonist	PG9 binder	Rev-erbA mod	MC4R ag barr	NTR1 ag	Rev-erbA confirm	others
C[n+]1c2cc(N)ccc2cc2ccc(N)cc21	-28	-8	51*	-1	nt	29*	RORg counter=>40
COC(=O)[C@@]1(C(C)C)N=C(c2cc(OC)c(OC)c(OC)c2)[C@]2(O1)C(=O)N(Cc1cn(Cc3ccccc3)nn1)c1ccc(F)cc12	nt	nt	-2	nt	nt	nt
C=CCOC(=O)C1=C(C)NC(SCC(=O)Nc2nccs2)=C(C#N)C1c1cccs1 (stereo not drawn)	4	-1	3	2	3	nt
COC(=O)c1sc2nc(SCc3ccccc3C)n(N)c(=O)c2c1C	9	-1	107*	-2	1	12
Oc1ccccc1-c1nnc(-c2ccc(C(F)(F)F)cc2)o1	-2	1	39*	7	2	23*
CC(C)[C@H]1COc2c3ccccc3nn21	nt	nt	1	nt	nt	nt
Cc1ccc2[nH]c(=O)c3cc(C(=O)N(C)C4CCCCC4)sc3c2c1	-5	1	21*	0	10	-1
N#C/C(=C\c1ccc(-c2ccc(C(=O)O)cc2)o1)c1nc2ccccc2[nH]1	-3	-7	42*	0	nt	27*
